From PMC3865530 (Current pharmaceutical design, 2012)

Assays:
Format in all cases: binding
[1] = system: AATT duplex sequence; assay: UV-thermal melting with AT-rich hairpin duplex DNA; details: ligand:DNA ratio 2:1; 80 mM KCl; Tm of free AATT 69 °C
[2] = system: Tel24 human telomeric quadruplex DNA; assay: UV-thermal melting with telomeric quadruplex DNA; details: ligand:DNA ratio 4:1; 80 mM KCl; Tm of free Tel24 67 °C
[3] = system: (CG)4 duplex sequence; assay: UV-thermal melting with GC-rich hairpin duplex DNA; details: ligand:DNA ratio 2:1; 80 mM KCl; Tm of free (CG)4 63 °C
How it was run: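 Duplex melted in 10 mM K₂HPO₄, 80 mM KCl, 3 mM EDTA, pH 7.3, at 2–3 µM single-strand, in 1 cm quartz cuvettes. Ligand was titrated from stock to compound:DNA ratios up to 4:1. Absorbance at 260 nm was followed while heating at 0.5 °C/min. ΔTm was taken at 2:1, reproducible within ±1 °C.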

## Cn1cc(NC(=O)c2cc(NC(=O)c3cc(NC=O)cn3C)cn2C)cc1C(=O)NCCC(=N)N [Distamycin]
[1]
  ∆Tm of AATT duplex: strong binder
[2]
  ∆Tm of Tel24 quadruplex: did not show any significant increase

## COS(=O)(=O)[O-].Cc1cc2c3c([n+](C)c4ccc(F)cc4c3c1)-c1cc(F)ccc1N2C [RHPS4, 3,11-difluoro-6,8,13-trimethyl-8H-quino[4,3,2-kl] acridinium methosulfate]
[1]
  ∆Tm of AATT duplex: very little affinity
[2]
  ∆Tm of Tel24 quadruplex: very similar melting values as DB832
[3]
  ∆Tm of (CG)4 duplex: very little affinity
